From ChEMBL document CHEMBL2176964, “Small molecule inhibitors of Bacillus anthracis protective antigen proteolytic activation and oligomerization” (J Med Chem, 2012)
Calls of active or inactive are those of the source. The rule behind the calls is not given here.

What was measured:
[1] = biological target: Protective antigen (Bacillus anthracis) (UniProt P13423); experiment: Inhibition of human furin-mediated Bacillus anthracis PA83 cleavage at 1 to 100 uM after 1 hr by Western blot analysis
Procedure, shortened: (§1)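 Substrate at 100 nM (purified PA for PA83 cleavage; TGFα-PE38 with a furin-cleavable RKKR linker) was mixed with 1, 10 or 100 μM inhibitor, or 1% DMSO. Buffer: 50 mM Hepes pH 7.5, 2 mM CaCl2, 0.5 mM EDTA, 0.2% octyl glucoside. Soluble human furin was added at 1 nM final for 1 h at 37°C. The reaction was boiled in SDS dye, run on a 4–20% gel and blotted with anti-PA or anti-Pseudomonas exotoxin serum.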

[2] = biological target: Protective antigen (Bacillus anthracis) (UniProt P13423); experiment: Inhibition of Bacillus anthracis Protective antigen-mediated cytotoxicity in human HT1080 cells by MTT assay in presence of fetal bovine serum; format: cell-based; conditions: HT-1080
[3] = biological target: Protective antigen (Bacillus anthracis) (UniProt P13423); experiment: Inhibition of Bacillus anthracis Protective antigen assessed as reduction in PA63 level in CHO C4 cells at 100 uM after 1 hr by Western blot analysis relative to untreated-control; format: cell-based
[4] = biological target: Protective antigen (Bacillus anthracis) (UniProt P13423); experiment: Inhibition of Bacillus anthracis Protective antigen-mediated cytotoxicity in RAW264.7 cells at 3 uM compound co-treated for 5 hrs with antigen measured after 48 hrs by MTT assay in presence of FP59; format: cell-based
[5] = biological target: Protective antigen (Bacillus anthracis) (UniProt P13423); experiment: Inhibition of Bacillus anthracis Protective antigen-mediated cytotoxicity in RAW264.7 cells by MTT assay in presence of fetal bovine serum; format: cell-based
RAW264.7 [6] = experiment: Cytotoxicity against mouse RAW264.7 cells compound incubated at 10 to 100 uM for extended period by MTT assay; format: cell-based; conditions: raw264.7, 100 µM
Procedure, shortened: (§2)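 Compound toxicity was measured in serum-free DMEM with 10 mM Hepes pH 7.3 and gentamicin at 37°C, by MTT read-out. There were two exposure schemes: a 5-h exposure, or a 54-h incubation in which the inhibitor was removed from the medium after 5 h. MTT cannot distinguish growth inhibition from toxicity.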

[7] = biological target: Protective antigen (Bacillus anthracis) (UniProt P13423); experiment: Inhibition of Bacillus anthracis Protective antigen-mediated cytotoxicity in RAW264.7 cells at 10 uM compound co-treated for 5 hrs with antigen by MTT assay in presence of lethal factor; format: cell-based
[8] = biological target: Protective antigen (Bacillus anthracis) (UniProt P13423); experiment: Inhibition of Bacillus anthracis Protective antigen assessed as reduction in PA83 level in CHO C4 cells at 100 uM after 1 hr by Western blot analysis relative to untreated-control; format: cell-based
HT-1080 [9] = experiment: Cytotoxicity against human HT1080 cells compound incubated at 10 to 100 uM for extended period by MTT assay; format: cell-based; conditions: ht-1080, 100 µM; procedure, shortened: as §2
[10] = biological target: Protective antigen (Bacillus anthracis) (UniProt P13423); experiment: Inhibition of Bacillus anthracis Protective antigen assessed as reduction in PA83 level in CHO C4 cells at 100 uM after 1 hr by Western blot analysis relative to untreated-control in presence of lethal factor; format: cell-based
Homo sapiens = species on record: Homo sapiens; experiment: Inhibition of human furin-mediated TGFalpha-PE38 cleavage at 1 to 100 uM after 1 hr by Western blot analysis; procedure, shortened: as §1
[11] = biological target: Protective antigen (Bacillus anthracis) (UniProt P13423); experiment: Inhibition of Bacillus anthracis Protective antigen-mediated cytotoxicity in RAW264.7 cells at 100 uM compound co-treated for 5 hrs with antigen by MTT assay in presence of lethal factor; format: cell-based
[12] = biological target: Protective antigen (Bacillus anthracis) (UniProt P13423); experiment: Inhibition of matrix metalloprotease activated Bacillus anthracis Protective antigen-mediated cytotoxicity in HT1080 cells at 100 uM compound co-treated for 5 hrs with antigen measured after 48 hrs by MTT assay in presence of FP59; format: cell-based; conditions: HT-1080
[13] = biological target: Protective antigen (Bacillus anthracis) (UniProt P13423); experiment: Inhibition of Bacillus anthracis Protective antigen-mediated cytotoxicity in HT1080 cells at 100 uM compound co-treated for 5 hrs with antigen measured after 48 hrs by MTT assay in presence of FP59; format: cell-based; conditions: HT-1080
[14] = biological target: Protective antigen (Bacillus anthracis) (UniProt P13423); experiment: Inhibition of Bacillus anthracis Protective antigen-mediated cytotoxicity in RAW264.7 cells at 100 uM compound co-treated for 5 hrs with antigen measured after 48 hrs by MTT assay in presence of FP59; format: cell-based
RAW264.7 [15] = experiment: Cytotoxicity against mouse RAW264.7 cells at 10 to 100 uM by MTT assay; format: cell-based; conditions: raw264.7, 100 µM; procedure, shortened: as §2
HT-1080 [16] = experiment: Cytotoxicity against human HT1080 cells at 10 to 100 uM by MTT assay; format: cell-based; conditions: ht-1080, 100 µM; procedure, shortened: as §2
[17] = biological target: Protective antigen (Bacillus anthracis) (UniProt P13423); experiment: Inhibition of Bacillus anthracis Protective antigen-mediated cytotoxicity in RAW264.7 cells compound co-treated for 5 hrs with antigen by MTT assay in presence of lethal factor; format: cell-based

Protective antigen (Bacillus anthracis), sequence (P13423 whole entry): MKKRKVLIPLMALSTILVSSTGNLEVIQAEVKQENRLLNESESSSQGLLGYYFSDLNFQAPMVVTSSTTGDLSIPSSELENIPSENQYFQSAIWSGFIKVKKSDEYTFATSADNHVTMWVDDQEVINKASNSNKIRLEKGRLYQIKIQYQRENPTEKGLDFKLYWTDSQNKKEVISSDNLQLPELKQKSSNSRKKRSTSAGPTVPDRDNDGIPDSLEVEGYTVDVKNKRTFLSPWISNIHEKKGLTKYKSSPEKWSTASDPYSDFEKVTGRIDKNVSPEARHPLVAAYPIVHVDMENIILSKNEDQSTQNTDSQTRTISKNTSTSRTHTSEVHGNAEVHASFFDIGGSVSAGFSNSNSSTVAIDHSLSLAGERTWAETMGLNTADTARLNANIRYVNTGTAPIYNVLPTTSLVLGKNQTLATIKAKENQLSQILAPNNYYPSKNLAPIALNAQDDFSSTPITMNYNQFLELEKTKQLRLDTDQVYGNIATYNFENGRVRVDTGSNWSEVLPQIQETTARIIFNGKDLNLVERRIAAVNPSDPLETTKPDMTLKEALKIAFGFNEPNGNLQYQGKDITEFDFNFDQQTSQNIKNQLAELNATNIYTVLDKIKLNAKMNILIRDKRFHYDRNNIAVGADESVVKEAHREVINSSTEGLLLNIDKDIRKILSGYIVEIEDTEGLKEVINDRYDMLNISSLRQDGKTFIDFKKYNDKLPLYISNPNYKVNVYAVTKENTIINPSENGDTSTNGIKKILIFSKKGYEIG

SMILES | inhibition [1] | inhibition [2] | inhibition [3] | inhibition [4] | inhibition [5] | Activity (RAW264.7 [6]) | inhibition [7] | inhibition [8] | Activity (HT-1080 [9]) | inhibition [10] | inhibition (Homo sapiens) | inhibition [11] | inhibition [12] | inhibition [13] | inhibition [14] | Activity (RAW264.7 [15]) | Activity (HT-1080 [16]) | inhibition [17]
Oc1ccccc1/C=N/c1ccc(Cc2ccc(/N=C/c3ccccc3O)c(O)c2)cc1O | Active | inactive | Active | Active | inactive | Toxic | Active | inactive | Toxic | inactive | inactive |  |  |  |  |  |  | 
O=c1c(O)c(-c2ccc(O)c(O)c2)oc2cc(O)cc(O)c12 | inactive | inactive | inactive |  | inactive |  |  | inactive |  | inactive | inactive | Active | Active | Active | Active |  |  | 
NC(=O)c1ccccc1NC(=O)c1ccc(C(=O)Nc2ccccc2C(N)=O)cc1 | inactive | inactive | Active | Active | inactive |  | Active | inactive |  | inactive | inactive |  |  |  |  | Non-toxic | Non-toxic | 
NC(=O)c1ccccc1NC(=O)c1cccc(C(=O)Nc2ccccc2C(N)=O)c1 |  |  |  |  |  |  |  |  |  |  |  |  |  |  |  |  |  | Active
